{"source": "ChEMBL document CHEMBL5154715", "about": "“Phenolic Lipids Derived from Cashew Nut Shell Liquid to Treat Metabolic Diseases” (J Med Chem, 2022)", "key": {"[1]": {"molecular_target": "T1, Peroxisome proliferator-activated receptor alpha (Homo sapiens) (UniProt Q07869)", "T1 sequence (whole entry)": "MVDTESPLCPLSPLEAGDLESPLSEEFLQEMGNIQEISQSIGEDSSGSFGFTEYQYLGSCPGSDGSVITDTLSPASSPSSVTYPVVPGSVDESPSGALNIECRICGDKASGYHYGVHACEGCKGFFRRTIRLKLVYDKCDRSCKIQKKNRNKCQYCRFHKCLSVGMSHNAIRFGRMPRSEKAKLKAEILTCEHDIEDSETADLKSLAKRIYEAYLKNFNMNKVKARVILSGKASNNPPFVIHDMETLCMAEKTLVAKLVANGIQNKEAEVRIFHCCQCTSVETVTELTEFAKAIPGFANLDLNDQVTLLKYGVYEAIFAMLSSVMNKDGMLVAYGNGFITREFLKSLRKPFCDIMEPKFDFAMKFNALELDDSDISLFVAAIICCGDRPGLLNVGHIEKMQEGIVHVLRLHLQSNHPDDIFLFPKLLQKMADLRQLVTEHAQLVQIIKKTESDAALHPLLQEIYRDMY", "experiment": "Agonist activity at human PPARalpha transfected in HEK293 cells assessed as relative luciferase unit at 50 uM measured after 16 hrs by luciferase reporter gene assay", "format": "cell-based", "details": "filed as agonist", "in_short": "(§1)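 GAL4-hPPAR (α or γ) plus UAS-luciferase and β-galactosidase transiently co-transfected into HEK293 cells, then treated with 50 μM compound for 16 h. RLU = luciferase/β-galactosidase × time, vehicle (DMSO) set to 1. Mean ± SD, N = 3; one-way ANOVA with Holm–Šidák vs vehicle.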"}, "[2]": {"molecular_target": "T2, Peroxisome proliferator-activated receptor gamma (Homo sapiens) (UniProt P37231)", "T2 sequence (whole entry)": "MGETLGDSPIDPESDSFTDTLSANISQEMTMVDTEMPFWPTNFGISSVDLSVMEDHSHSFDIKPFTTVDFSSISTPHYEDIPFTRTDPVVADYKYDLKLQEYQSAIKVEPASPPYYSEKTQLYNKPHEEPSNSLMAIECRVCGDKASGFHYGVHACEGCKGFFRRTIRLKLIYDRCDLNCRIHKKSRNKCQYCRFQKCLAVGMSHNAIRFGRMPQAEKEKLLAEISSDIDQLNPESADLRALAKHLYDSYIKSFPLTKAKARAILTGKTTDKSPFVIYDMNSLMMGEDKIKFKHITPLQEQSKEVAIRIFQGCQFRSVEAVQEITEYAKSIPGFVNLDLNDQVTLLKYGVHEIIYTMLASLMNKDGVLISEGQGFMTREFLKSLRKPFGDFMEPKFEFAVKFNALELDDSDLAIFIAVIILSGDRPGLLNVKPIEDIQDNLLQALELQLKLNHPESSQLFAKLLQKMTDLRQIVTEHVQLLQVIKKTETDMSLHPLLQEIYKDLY", "experiment": "Agonist activity at human PPARgamma transfected in HEK293 cells assessed as relative luciferase unit at 50 uM measured after 16 hrs by luciferase reporter gene assay", "format": "cell-based", "details": "filed as agonist", "in_short": "as §1"}, "[3]": {"test_system": "Hepatocyte", "experiment": "Cytotoxicity against mouse primary hepatocytes at 25 uM by MTT assay", "format": "toxicity, cell-based", "details": "264 h, time 11 day"}, "[4]": {"test_system": "HEK293", "experiment": "Cytotoxicity against HEK293 cells at 25 uM by MTT assay", "format": "toxicity, cell-based", "details": "human, hek293, 264 h, time 11 day", "in_short": "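MTT assay in HEK293 cells with compounds dosed at 25 μM.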"}, "[5]": {"molecular_target": "T3, Peroxisome proliferator-activated receptor alpha (Homo sapiens, UniProt Q07869)", "T3 sequence (Q07869 whole entry)": "T1 sequence (whole entry)", "experiment": "Agonist activity at human PPARalpha expressed in HEK293 cells by luciferase/beta-galactosidase reporter gene assay", "format": "cell-based", "in_short": "(§2)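 HEK293 cells in charcoal-stripped FBS, calcium phosphate co-transfected with GAL4-hPPAR LBD fusion, UAS-luciferase and β-galactosidase. Ligand added 6–8 h post transfection, full dose–response, harvested 14–16 h later. Luciferase normalized to β-galactosidase.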"}, "[6]": {"molecular_target": "T4, Peroxisome proliferator-activated receptor gamma (Homo sapiens, UniProt P37231)", "T4 sequence (P37231 whole entry)": "T2 sequence (whole entry)", "experiment": "Agonist activity at human PPARgamma expressed in HEK293 cells by luciferase/beta-galactosidase reporter gene assay", "format": "cell-based", "in_short": "as §2"}, "[7]": {"molecular_target": "T1, Peroxisome proliferator-activated receptor alpha (Homo sapiens)", "experiment": "Agonist activity at human PPARalpha expressed in HEK293 cells assessed as maximal activity by luciferase/beta-galactosidase reporter gene assay relative to GW7647", "format": "cell-based", "in_short": "as §2"}, "[8]": {"molecular_target": "T2, Peroxisome proliferator-activated receptor gamma (Homo sapiens)", "experiment": "Agonist activity at human PPARgamma expressed in HEK293 cells assessed as maximal activity by luciferase/beta-galactosidase reporter gene assay relative to rosiglitazone", "format": "cell-based", "details": "filed as agonist", "in_short": "as §2"}, "[9]": {"molecular_target": "T5, Peroxisome proliferator-activated receptor alpha (Mus musculus) (UniProt P23204)", "T5 sequence (whole entry)": "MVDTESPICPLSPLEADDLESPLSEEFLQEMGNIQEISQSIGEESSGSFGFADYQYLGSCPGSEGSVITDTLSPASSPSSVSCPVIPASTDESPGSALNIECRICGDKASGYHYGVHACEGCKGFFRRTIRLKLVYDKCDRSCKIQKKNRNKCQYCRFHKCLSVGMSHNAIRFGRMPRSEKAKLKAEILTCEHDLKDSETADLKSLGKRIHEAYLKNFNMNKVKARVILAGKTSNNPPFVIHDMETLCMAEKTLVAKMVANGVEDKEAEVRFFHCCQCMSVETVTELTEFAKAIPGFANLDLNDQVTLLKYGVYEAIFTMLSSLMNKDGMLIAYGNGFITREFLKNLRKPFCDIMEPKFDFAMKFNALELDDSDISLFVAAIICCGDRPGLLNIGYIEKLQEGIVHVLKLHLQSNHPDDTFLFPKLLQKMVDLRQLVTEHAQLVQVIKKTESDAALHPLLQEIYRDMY", "experiment": "Agonist activity at human PPARalpha in mouse hepatocytes assessed as induction of fabp1 mRNA expression at 50 uM incubated for 16 hrs by quantitative real-time PCR analysis", "format": "cell-based", "details": "Hepatocyte, filed as agonist", "in_short": "(§3)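 Collagenase-perfused mouse primary hepatocytes from WT mice, plated 2 h in attachment medium, overnight in M199 with 5% charcoal-stripped FBS and 1 nM insulin. Treated next day in serum-free M199 with 50 μM compound for 16 h. RNA qPCR (SYBR Green), comparative Ct method.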"}, "[10]": {"molecular_target": "T5, Peroxisome proliferator-activated receptor alpha (Mus musculus)", "experiment": "Agonist activity at human PPARalpha in mouse hepatocytes assessed as induction of Fgf21 mRNA expression at 50 uM incubated for 16 hrs by quantitative real-time PCR analysis", "format": "cell-based", "details": "Hepatocyte, filed as agonist", "in_short": "as §3"}, "[11]": {"molecular_target": "T5, Peroxisome proliferator-activated receptor alpha (Mus musculus)", "experiment": "Agonist activity at human PPARalpha in mouse hepatocytes assessed as induction of Pdk4 mRNA expression at 50 uM incubated for 16 hrs by quantitative real-time PCR analysis", "format": "cell-based", "details": "Hepatocyte, filed as agonist", "in_short": "as §3"}, "[12]": {"molecular_target": "T6, Peroxisome proliferator-activated receptor delta (Homo sapiens) (UniProt Q03181)", "T6 sequence (whole entry)": "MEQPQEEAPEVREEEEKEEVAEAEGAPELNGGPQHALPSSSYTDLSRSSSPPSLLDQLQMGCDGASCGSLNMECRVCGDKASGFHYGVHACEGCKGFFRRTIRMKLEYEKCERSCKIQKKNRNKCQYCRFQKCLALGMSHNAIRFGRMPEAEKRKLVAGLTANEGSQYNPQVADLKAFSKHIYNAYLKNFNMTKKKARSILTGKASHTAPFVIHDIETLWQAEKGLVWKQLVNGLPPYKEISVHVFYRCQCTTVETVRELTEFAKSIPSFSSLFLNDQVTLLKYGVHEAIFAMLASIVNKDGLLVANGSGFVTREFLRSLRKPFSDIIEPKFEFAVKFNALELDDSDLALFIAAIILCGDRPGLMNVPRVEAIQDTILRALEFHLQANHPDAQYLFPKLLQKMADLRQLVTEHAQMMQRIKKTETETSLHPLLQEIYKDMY", "details": "HEK293, filed as agonist"}}, "note": "Activity calls are given as the source filed them. No cut-off for these calls is given here.", "data": [{"smiles": "CCCCCCCCCCCCCCCc1cccc(OCC(=O)O)c1", "values": [{"measurement": "Activity", "setting": "[1]", "value": "Active"}, {"measurement": "Activity", "setting": "[2]", "value": "Active"}, {"measurement": "Activity", "setting": "[3]", "value": "Non-Toxic"}, {"measurement": "Activity", "setting": "[4]", "value": "Toxic"}, {"measurement": "EC50", "setting": "[5]", "value": 1.1, "unit": "µM"}, {"measurement": "EC50", "setting": "[6]", "value": 3.7, "unit": "µM"}, {"measurement": "Emax", "setting": "[7]", "value": 30, "unit": "%"}, {"measurement": "Emax", "setting": "[8]", "value": "> 90", "unit": "%"}, {"measurement": "Activity", "setting": "[9]", "value": "Active"}, {"measurement": "Activity", "setting": "[10]", "value": "Active"}, {"measurement": "Activity", "setting": "[11]", "value": "Active"}, {"measurement": "EC50", "setting": "[12]", "value": 10, "unit": "µM"}]}]}
